# According to ChEMBL document CHEMBL3244060, “Methotrexate analogues. 8. Synthesis and biological evaluation of bisamide derivatives as potential prodrugs” (J Med Chem, 1977):
# Activity calls are given as the source filed them. The calls are words filed in the database; no cut-off is given here.
# Tests used:
# [1] = system: CCRF-CEM; test: Cytotoxicity against human CCRF-CEM cells assessed as growth inhibition; format: functional; details: read-out: ID50 (the source's name)
# [2] = system: L1210; test: Antitumor activity against mouse L1210 cells allografted in mouse assessed as increase in life span at 7 mg/kg, sc administered daily up to death started on day 5 post tumor implantation relative to control; format: functional; details: 120 h, route subcutaneous
# [3] = system: Mus musculus; test: Toxicity in mouse allografted with mouse L1210 cells at 15 to 525 mg/kg, ip qd administered every 3 days for 7 days; format: organism-based; set-up: dose 15-525 mg/kg, route intraperitoneal; details: in vivo
# Summary of the method: (§1)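 Mice inoculated ip with 10^5 L1210 cells on day 0. Test agents injected ip in 10% Tween 80 on days 1, 4 and 7; doses 15 to 525 mg/kg. Positive control given as disodium salt in aqueous solution. Test groups of 5, control groups of 10-15. Median survival scored; %ILS = 100 × (T − C)/C.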
# [4] = system: L1210; test: Antitumor activity against mouse L1210 cells allografted in mouse assessed as increase in life span at 15 to 525 mg/kg, ip qd administered every 3 days for 7 days; format: functional, organism-based; summary of the method: as §1
# [5] = system: L1210; test: Antitumor activity against mouse L1210 cells allografted in mouse assessed as median survival time at 25 mg/kg, ip qd administered every 3 days for 7 days; format: functional; details: route intraperitoneal
# Summary of the method: (§2)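 Mice were inoculated ip with 10^5 L1210 leukemia cells on day 0. Dosing was ip on days 1, 4 and 7 in 10% Tween 80, with the methotrexate disodium salt in water, over 15–525 mg/kg. Survival was recorded in days as the range and median per group, with 5 treated and 10-15 untreated controls.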
# [6] = system: L1210; test: Antitumor activity against mouse L1210 cells allografted in mouse assessed as median survival time at 15 mg/kg, ip qd administered every 3 days for 7 days; format: functional; details: route intraperitoneal; summary of the method: as §2
# [7] = system: L1210; test: Antitumor activity against mouse L1210 cells allografted in mouse assessed as increase in life span at 25 mg/kg, ip qd administered every 3 days for 7 days relative to control; format: functional; details: route intraperitoneal
# Summary of the method: (§3)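 L1210 cells (10^5) implanted ip in mice on day 0. Compounds given ip in 10% Tween 80 on days 1, 4 and 7, at doses from 15 to 525 mg/kg. Methotrexate was given as the disodium salt in aqueous solution. Groups had 5 treated and 10-15 control animals. %ILS = 100 × (T − C)/C, where T and C are median survival days of treated and control mice.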
# [8] = system: L1210; test: Antitumor activity against mouse L1210 cells allografted in mouse assessed as increase in life span at 15 mg/kg, ip qd administered every 3 days for 7 days relative to control; format: functional; details: route intraperitoneal; summary of the method: as §3
# [9] = Cytotoxicity against RBL cells assessed as growth inhibition; format: functional; details: Rattus norvegicus, read-out: ID50 (the source's name)
# [10] = system: L1210; test: Antitumor activity against mouse L1210 cells allografted in mouse assessed as median survival time at 150 mg/kg, ip qd administered every 3 days for 7 days; format: functional; details: route intraperitoneal; summary of the method: as §2
# [11] = system: L1210; test: Antitumor activity against mouse L1210 cells allografted in mouse assessed as increase in life span at 150 mg/kg, ip qd administered every 3 days for 7 days relative to control; format: functional; details: route intraperitoneal; summary of the method: as §3
# [12] = system: L1210; test: Antitumor activity against mouse L1210 cells allografted in mouse assessed as median survival time at 525 mg/kg, ip qd administered every 3 days for 7 days; format: functional; details: route intraperitoneal; summary of the method: as §2
# [13] = system: L1210; test: Antitumor activity against mouse L1210 cells allografted in mouse assessed as increase in life span at 225 mg/kg, ip qd administered every 3 days for 7 days relative to control; format: functional; details: route intraperitoneal; summary of the method: as §3
# [14] = system: Serum; test: Prodrug conversion in rat whole serum assessed as formation of methotrexate at 0.006 g measured up to 24 hrs by TLC analysis; format: ADME
# Summary of the method: (§4)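 Fresh rat serum 0.9 mL plus compound 0.006 g in 0.1 mL Me2SO, incubated at 37 °C with gentle shaking for up to 24 h. Cooled on ice, diluted 1.5-fold with methanol to precipitate protein, centrifuged. Supernatant run on fluorescent cellulose TLC developed with 0.5 M phosphate buffer pH 7.4 to detect parent compound and metabolites.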
# [15] = system: L1210; test: Antitumor activity against mouse L1210 cells allografted in mouse assessed as median survival time at 350 mg/kg, ip qd administered every 3 days for 7 days; format: functional; details: route intraperitoneal; summary of the method: as §2
# [16] = system: L1210; test: Antitumor activity against mouse L1210 cells allografted in mouse assessed as increase in life span at 350 mg/kg, ip qd administered every 3 days for 7 days relative to control; format: functional; details: route intraperitoneal; summary of the method: as §3
# [17] = system: L1210; test: Antitumor activity against mouse L1210 cells allografted in mouse assessed as median survival time at 225 mg/kg, ip qd administered every 3 days for 7 days; format: functional; details: route intraperitoneal; summary of the method: as §2
# [18] = system: L1210; test: Antitumor activity against mouse L1210 cells allografted in mouse assessed as increase in life span at 525 mg/kg, ip qd administered every 3 days for 7 days relative to control; format: functional; details: route intraperitoneal; summary of the method: as §3
# [19] = molecular target: Dihydrofolate reductase (Lactobacillus casei) (UniProt P00381); test: Inhibition of methotrexate-resistant Lactobacillus casei ATCC 7469 dihydrofolate reductase; details: Lacticaseibacillus casei
# [20] = system: Serum; test: Drug level in rat whole serum treated with methotrexate di-n-butyl ester measured after 1 hr by TLC analysis; format: ADME, cell-free; summary of the method: as §4
# [21] = system: Plasma; test: Drug level in mouse plasma treated with methotrexate bis(benzylamide) at 100 mg/kg, ip measured after 6 to 24 hrs by TLC analysis; format: ADME, organism-based; set-up: dose 100 mg/kg, route intraperitoneal; details: in vivo
# Summary of the method: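 Normal mice received a single ip dose of 100 mg/kg in 10% Tween 80. One animal was killed at 6 h and one at 24 h. Blood was taken by ocular puncture with a heparinized syringe and the red cells spun down. Plasma 0.2 mL was cooled on ice and diluted with methanol 0.4 mL to precipitate protein, then centrifuged. Analysed by cellulose TLC developed in 0.5 M phosphate buffer pH 7.4.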
# Chain of Dihydrofolate reductase (Lactobacillus casei) (P00381 whole entry): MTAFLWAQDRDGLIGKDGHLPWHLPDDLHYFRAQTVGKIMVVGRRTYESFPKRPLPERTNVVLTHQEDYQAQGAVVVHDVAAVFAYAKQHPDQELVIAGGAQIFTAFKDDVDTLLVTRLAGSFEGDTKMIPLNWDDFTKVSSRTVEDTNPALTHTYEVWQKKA
compound,measurement,setting,value
CCCCNC(=O)CC[C@H](NC(=O)c1ccc(N(C)Cc2cnc3nc(N)nc(N)c3n2)cc1)C(=O)NCCCC,IC50,[1],> 10 µg/mL
Nc1nc(N)c2nc(CNc3ccc(C(=O)N[C@@H](CCC(=O)NCc4ccccc4)C(=O)NCc4ccccc4)cc3)cnc2n1,ILS at 7 mg/kg,[2],30%
CN(Cc1cnc2nc(N)nc(N)c2n1)c1ccc(C(=O)N[C@@H](CCC(=O)N2CCCC2)C(=O)N2CCCC2)cc1,Activity,[3],Toxic
same,Activity,[4],inactive
CN(Cc1cnc2nc(N)nc(N)c2n1)c1ccc(C(=O)N[C@@H](CCC(=O)[O-])C(=O)[O-])cc1.[Na+].[Na+] [METHOTREXATE SODIUM],MST,[5],18 days
same,MST,[6],15 days
same,ILS at 25 mg/kg,[7],100%
same,ILS at 15 mg/kg,[8],66%
CN(C)CCCNC(=O)CC[C@H](NC(=O)c1ccc(N(C)Cc2cnc3nc(N)nc(N)c3n2)cc1)C(=O)NCCCN(C)C,Activity,[3],Toxic
same,Activity,[4],inactive
COc1ccc(CCNC(=O)CC[C@H](NC(=O)c2ccc(N(C)Cc3cnc4nc(N)nc(N)c4n3)cc2)C(=O)NCCc2ccc(OC)c(OC)c2)cc1OC,IC50,[1],> 10 µg/mL
CN(Cc1cnc2nc(N)nc(N)c2n1)c1ccc(C(=O)N[C@@H](CCC(=O)NC2CCCCC2)C(=O)NC2CCCCC2)cc1,IC50,[1],1 µg/mL
same,Activity,[3],Toxic
same,Activity,[4],inactive
same,IC50,[9],0.22 µg/mL
CCCNC(=O)CC[C@H](NC(=O)c1ccc(N(C)Cc2cnc3nc(N)nc(N)c3n2)cc1)C(=O)NCCC,MST,[10],11 days
same,ILS at 150 mg/kg,[11],0%
same,MST,[12],13 days
same,ILS at 225 mg/kg,[13],27%
same,Drug metabolism,[14],metabolite_notdetected
same,IC50,[1],7 µg/mL
same,MST,[15],13 days
same,ILS at 350 mg/kg,[16],18%
same,MST,[17],14 days
same,ILS at 525 mg/kg,[18],18%
same,ID50,[19],1.8 ×10⁻⁷ M
CN(Cc1cnc2nc(N)nc(N)c2n1)c1ccc(C(=O)N[C@@H](CCC(=O)O)C(=O)O)cc1 [METHOTREXATE],Drug metabolism,[20],metabolite_detected
same,Drug metabolism,[21],metabolite_detected
same,IC50,[1],0.003 µg/mL
same,IC50,[9],0.003 µg/mL
